This note sets out measurements from ChEMBL document CHEMBL4400536, “Design and synthesis of aminothiazole based Hepatitis B Virus (HBV) capsid inhibitors” (Eur J Med Chem, 2019).

For data set [1], the target named is Core antigen (Hepatitis B virus) (UniProt Q03732). In words: Inhibition of GFP-fused Hepatitis B Virus capsid expressed in HEK293T cells at 50 uM after 48 hrs relative to control. The data set is classed as cell-based. The essentials: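 BiFC assay: HBc fused to Venus fragments VN (1–154) and VC (155–239) were co-transfected into 293T cells, then compounds were added. The dose series used 0, 0.5, 5 and 50 μM; SAR used 50 μM as percent inhibition. After 48 h, reconstituted fluorescence was read as mean fluorescent intensity on a plate reader, with fluorescence microscopy images.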

Data set [2] is described as follows: Cytotoxicity against human HepG2.2.15 cells. The class given is cell-based, HepG2 2.2.15.
The next data set has as its system Hepatitis B virus. As to the kind of experiment: Antiviral activity against Hepatitis B virus infected in human HepG2.2.15 cells assessed as inhibition of viral replication after 7 days by RT-PCR analysis. The data set is classed as functional, organism-based. Particulars: for IC50: HepG2.2.15, 168 h.

Calls of active or inactive are those of the source. No cut-off for these calls is given here.

Chain of Core antigen (Hepatitis B virus) (Q03732 as listed by the source): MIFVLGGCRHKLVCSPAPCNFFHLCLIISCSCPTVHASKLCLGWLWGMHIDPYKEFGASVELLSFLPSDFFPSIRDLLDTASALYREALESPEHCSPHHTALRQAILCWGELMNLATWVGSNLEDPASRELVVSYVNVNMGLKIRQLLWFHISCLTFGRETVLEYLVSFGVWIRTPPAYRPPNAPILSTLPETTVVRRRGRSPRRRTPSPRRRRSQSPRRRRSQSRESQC

`O=C(Nc1ncc(C(Oc2ccc3cc(Br)ccc3c2)c2ccc(Cl)cc2)s1)C1CCCO1` (centres undefined) had an inhibition in data set [1] of 35%.

Consider `Cc1noc(C)c1C(=O)Nc1ncc(C(Oc2ccc3cc(Br)ccc3c2)c2ccc(Cl)cc2)s1` (centres undefined), for which the inhibition in data set [1] was 64%. Turning to `O=C(Nc1ncc(C(OCc2ccc3ccccc3c2)c2ccccc2)s1)c1cccs1` (centres undefined), the inhibition in data set [1] was determined as 47%. On the same count and under the same terms, under `O=S(=O)(Nc1ncc(C(Oc2ccc3cc(Br)ccc3c2)c2ccc(Cl)cc2)s1)c1ccc(Cl)nc1` (centres undefined) stands 30%; under `CC(C)(C)C(=O)Nc1ncc(C(Oc2ccc3cc(Br)ccc3c2)c2ccc(Cl)cc2)s1` (centres undefined), 47%.

Regarding `O=S(=O)(Nc1ncc(C(Oc2ccc3cc(Br)ccc3c2)c2ccc(Cl)cc2)s1)c1ccc(Cl)cc1` (centres undefined), the inhibition in data set [1] came to 50%.

In the case of `O=C(Nc1ncc(C(OCc2ccc(F)cc2Br)c2ccccc2)s1)c1cccs1` (centres undefined), in data set [1], the inhibition worked out at 27%. As for `COc1ccc(C(=O)Nc2ncc(C(Oc3ccc4cc(Br)ccc4c3)c3ccc(Br)cc3)s2)cc1` (centres undefined), the inhibition in data set [1] was determined as 78%. In data set [2], this molecule yielded a 50% cytotoxic concentration (CC50) greater than 50 µM. In data set [1], `CC(=O)O[C@@H]1OC(C(=O)Nc2ncc(C(Oc3ccc4cc(Br)ccc4c3)c3ccc(Cl)cc3)s2)[C@@H](OC(C)=O)[C@@H](OC(C)=O)[C@H]1OC(C)=O` (some centres undefined) yielded an inhibition of 40%.

Regarding `O=S(=O)(Nc1ncc(C(Oc2ccc3cc(Br)ccc3c2)c2ccc(Cl)cc2)s1)c1ccc2ccccc2c1` (centres undefined), the inhibition entry in data set [1] was “inactive”. In data set [2], this molecule registered a CC50 greater than 50 µM. Turning to `COc1ccc(C(=O)Nc2ncc(C(Oc3ccc4cc(Br)ccc4c3)c3ccc(Cl)cc3)s2)cc1` (centres undefined), the inhibition in data set [1] came out at 54%. Besides, in the data set with Hepatitis B virus, the IC50 was found to be 1.45 µM. Besides, the CC50 in data set [2] was greater than 50 µM.

Consider `O=C(Nc1ncc(C(Oc2ccc3cc(Br)ccc3c2)c2ccc(Cl)cc2)s1)c1ccc(Cl)nc1` (centres undefined), for which the inhibition in data set [1] came to 45%. With `CCCCCC(=O)Nc1ncc(C(Oc2ccc3cc(Br)ccc3c2)c2ccc(Cl)cc2)s1` (centres undefined), the inhibition entry in data set [1] was “inactive”. The molecule further gave a 50% cytotoxic concentration (CC50) in data set [2] greater than 50 µM. In the same order, the values of `Cc1ccc(C)c(S(=O)(=O)Nc2ncc(C(Oc3ccc4cc(Br)ccc4c3)c3ccc(Cl)cc3)s2)c1` (centres undefined) are “inactive” and greater than 50 µM. `CC(C)(C)OC(=O)Nc1ncc(C(Oc2ccc3cc(Br)ccc3c2)c2ccc(Cl)cc2)s1` (centres undefined) returned an inhibition in data set [1] of 55%. The 50% inhibitory concentration (IC50) with Hepatitis B virus worked out at 2.27 µM. The molecule further displayed a CC50 in data set [2] greater than 50 µM.

Regarding `Cc1ccc(S(=O)(=O)Nc2ncc(C(Oc3ccc4cc(Br)ccc4c3)c3ccc(Cl)cc3)s2)c2ccccc12` (centres undefined), in data set [1], the inhibition entry is “inactive”. For the same molecule, the 50% cytotoxic concentration (CC50) in data set [2] was greater than 50 µM. `Cc1ccc(C(=O)Nc2ncc(Cc3ccc(F)cc3)s2)cc1`: the inhibition in data set [1] came out at 53%. Regarding `O=C(Nc1ncc(Cc2ccc(F)cc2)s1)c1ccc(Br)cc1`, in data set [1], the inhibition result is “inactive”. Also, the CC50 in data set [2] is greater than 50 µM.

As to `O=C(Nc1ncc(C(Oc2ccc3cc(Br)ccc3c2)c2ccc(Cl)cc2)s1)C1CCOCC1` (centres undefined), the inhibition in data set [1] was 66%. Turning to `O=C(Nc1ncc(C(OCc2ccc(Cl)cc2)c2ccccc2)s1)c1cccs1` (centres undefined), the inhibition in data set [1] was determined as 59%. On to `COc1ccc(C(=O)Nc2ncc(C(Oc3ccc4cc(Br)ccc4c3)c3ccc(C#N)cc3)s2)cc1` (centres undefined), for which the inhibition entry in data set [1] was “inactive”.

Take `Cc1cc(C(C)C)ccc1OC(c1ccc(Cl)cc1)c1cnc(NC(=O)OC(C)(C)C)s1` (centres undefined): the inhibition result in data set [1] was “inactive”. The molecule also yielded a CC50 in data set [2] greater than 50 µM.

For `CCc1ccc(S(=O)(=O)Nc2ncc(C(Oc3ccc4cc(Br)ccc4c3)c3ccc(Cl)cc3)s2)cc1` (centres undefined), the inhibition result in data set [1] is “inactive”. In data set [2], this molecule showed a CC50 greater than 50 µM. Regarding `O=C(Nc1ncc(Cc2ccc(Cl)cc2)s1)c1cccs1`, the inhibition in data set [1] was determined as 59%. In addition, in the data set with Hepatitis B virus, the IC50 was 3.62 µM. Further, in data set [2], the 50% cytotoxic concentration (CC50) was greater than 50 µM. `N#Cc1cccc(C(=O)Nc2ncc(C(Oc3ccc4cc(Br)ccc4c3)c3ccc(Cl)cc3)s2)c1` (centres undefined): in data set [1], the inhibition worked out at 70%. This molecule also showed a half-maximal cytotoxic concentration (CC50) in data set [2] greater than 50 µM. As for `COc1ccc(C(=O)Nc2ncc(C(Sc3ccc4ccccc4c3)c3ccc(Cl)cc3)s2)cc1` (centres undefined), the inhibition in data set [1] amounted to 49%. `O=C(Nc1ncc(C(Oc2ccc3cc(Br)ccc3c2)c2ccc(Cl)cc2)s1)c1cc(F)c(F)cc1F` (centres undefined) showed an inhibition in data set [1] of 44%.

`O=C(Nc1ncc(Cc2ccc(F)cc2)s1)c1ccccc1` displayed an inhibition in data set [1] of 60%. As for `CC(C)(C)OC(=O)Nc1ncc(C(Oc2ccc(OCc3ccccc3)cc2)c2ccc(Cl)cc2)s1` (centres undefined), the inhibition result in data set [1] is “inactive”. In data set [2], the half-maximal cytotoxic concentration (CC50) was greater than 50 µM. Consider `O=C(Nc1ncc(Cc2ccc(F)cc2)s1)c1ccc(Cl)cc1Cl`, for which the inhibition entry in data set [1] is “inactive”. For the same molecule, in data set [2], the CC50 is greater than 50 µM. As to `CC(C)(C)OC(=O)Nc1ncc(C(Oc2ccc(Br)cc2)c2ccc(Cl)cc2)s1` (centres undefined), in data set [1], the inhibition result is “inactive”. Further, the CC50 in data set [2] was greater than 50 µM. In turn, `COCCNc1ncc(C(Oc2ccc3cc(Br)ccc3c2)c2ccc(Cl)cc2)s1` (centres undefined) displayed an inhibition in data set [1] of 37%. For the molecule `O=C(Nc1ncc(Cc2ccc(F)cc2)s1)C1CCCCC1`, the inhibition result in data set [1] is “inactive”. The half-maximal cytotoxic concentration (CC50) in data set [2] was greater than 50 µM.

As to `Cc1ccc(C(=O)Nc2ncc(C(Oc3ccc4cc(Br)ccc4c3)c3ccc(Cl)cc3)s2)cc1` (centres undefined), in data set [1], the inhibition was 71%.

`O=S(=O)(Nc1ncc(C(Oc2ccc3cc(Br)ccc3c2)c2ccc(Cl)cc2)s1)c1ccc2c(c1)CCO2` (centres undefined): in data set [1], the inhibition result was “inactive”. In addition, the cytotoxic concentration (CC50) in data set [2] is greater than 50 µM. Consider `CCN(CC)C(=O)Nc1ncc(C(Oc2ccc3cc(Br)ccc3c2)c2ccc(Cl)cc2)s1` (centres undefined), for which the inhibition in data set [1] stood at 67%. As to `CC(C)(C)OC(=O)Nc1ncc(C(Oc2cccc(C#N)c2)c2ccc(Cl)cc2)s1` (centres undefined), in data set [1], the inhibition entry is “inactive”. The molecule further displayed a CC50 in data set [2] greater than 50 µM. In the same order, the values of `COc1ccc(C(=O)Nc2ncc(C(Oc3ccc4cc(Br)ccc4c3)c3ccc(F)cc3)s2)cc1` (centres undefined) are 76% and greater than 50 µM. With `Clc1ccc(C(Oc2ccc3cc(Br)ccc3c2)c2cnc(NCC3CCCCC3)s2)cc1` (centres undefined), the inhibition in data set [1] worked out at 61%.

Regarding `CCCCC(CC)CNc1ncc(C(Oc2ccc3cc(Br)ccc3c2)c2ccc(Cl)cc2)s1` (centres undefined), the inhibition in data set [1] worked out at 55%. In the case of `CC(C)(C)OC(=O)Nc1ncc(C(Oc2ccc(Cc3ccccc3)cc2)c2ccc(Cl)cc2)s1` (centres undefined), the inhibition result in data set [1] was “inactive”. The same molecule registered a 50% cytotoxic concentration (CC50) in data set [2] greater than 50 µM. On the same counts, the results for `O=C(Nc1ncc(Cc2ccc(Br)cc2)s1)c1ccc2ccccc2c1` are “inactive” and greater than 50 µM. `O=C(Nc1ncc(C(Oc2ccc3cc(Br)ccc3c2)c2ccc(Cl)cc2)s1)c1ccccc1` (centres undefined) displayed an inhibition in data set [1] of 58%. Same read-out and setting: under `O=C(Nc1ncc(C(Oc2ccc3cc(Br)ccc3c2)c2ccc(Cl)cc2)s1)c1ccc(F)cc1F` (centres undefined) stands 51%; under `COc1ccc(Br)c(COC(c2ccccc2)c2cnc(NC(=O)c3cccs3)s2)c1` (centres undefined), 45%.

`O=C(Nc1ncc(C(Oc2ccc3cc(Br)ccc3c2)c2ccc(Cl)cc2)s1)c1cccs1` (centres undefined) returned an inhibition in data set [1] of 47%.

As to `O=C(Nc1ncc(C(Oc2ccc3cc(Br)ccc3c2)c2ccc(Cl)cc2)s1)C1CC1` (centres undefined), the inhibition in data set [1] turned out to be 67%.

Regarding `O=C(Nc1ncc(C(Oc2ccc3cc(Br)ccc3c2)c2ccc(Cl)cc2)s1)c1ccc(Br)cc1` (centres undefined), the inhibition result in data set [1] was “inactive”. For the same molecule, the CC50 in data set [2] is greater than 50 µM. In the same order, the values of `COCCc1ccc(OC(c2ccc(Cl)cc2)c2cnc(NC(=O)OC(C)(C)C)s2)cc1` (centres undefined) are “inactive” and greater than 50 µM. The molecule `Clc1ccc(C(Oc2ccc3cc(Br)ccc3c2)c2cnc(NCC3CCOCC3)s2)cc1` (centres undefined) gave an inhibition in data set [1] of 43%. Still for that read-out and setting: under `CCOC(=O)CCCNc1ncc(C(Oc2ccc3cc(Br)ccc3c2)c2ccc(Cl)cc2)s1` (centres undefined) stands 35%. In the case of `O=C(Nc1ncc(Cc2ccc(F)cc2)s1)c1cccs1`, in the data set with Hepatitis B virus, the IC50 was found to be 6.15 µM. Besides, the CC50 in data set [2] is greater than 500 µM.

For `Cc1cc(Br)cc(OC(c2ccc(Cl)cc2)c2cnc(NC(=O)OC(C)(C)C)s2)c1` (centres undefined), in data set [1], the inhibition result was “inactive”. Besides, in data set [2], the 50% cytotoxic concentration (CC50) was greater than 50 µM. For `O=C(Nc1ncc(Cc2ccc(Cl)cc2)s1)c1ccc(F)cc1F`, in data set [1], the inhibition result is “inactive”.

Molecule `COc1ccc(COC(c2ccccc2)c2cnc(NC(=O)c3cccs3)s2)cc1` (centres undefined) gave an inhibition in data set [1] of 64%. In the case of `COc1ccc(C(=O)Nc2ncc(C(Oc3ccc4ccc(Br)cc4c3)c3ccc(S(C)(=O)=O)cc3)s2)cc1` (centres undefined), the inhibition result in data set [1] was “inactive”. The molecule `O=C(Nc1ncc(C(Oc2ccc3cc(Br)ccc3c2)c2ccc(Cl)cc2)s1)c1ccc(F)cc1` (centres undefined) displayed an inhibition in data set [1] of 50%. The same measure, in the same setting: under `O=C(Nc1ncc(C(OCc2ccc(F)cc2F)c2ccccc2)s1)c1cccs1` (centres undefined) stands 26%. Consider `O=C(Nc1ncc(Cc2ccc(Br)cc2)s1)c1cccs1`, for which the inhibition result in data set [1] is “inactive”. In data set [2], this molecule had a half-maximal cytotoxic concentration (CC50) greater than 50 µM. In the same order, the values of `CC(C)(C)OC(=O)Nc1ncc(C(Oc2ccc(F)c(Cl)c2)c2ccc(Cl)cc2)s1` (centres undefined) are “inactive” and greater than 50 µM.

The molecule `O=C(Nc1ncc(C(OCc2ccc(Br)cc2)c2ccccc2)s1)c1cccs1` (centres undefined) came in with an inhibition in data set [1] of 64%.

With `CCOC(=O)C1=C(CN2CCOCC2)NC(c2nccs2)=NC1c1ccc(F)cc1Br` (centres undefined), the Activity entry in the data set with Hepatitis B virus was “Dose-dependent effect”. `O=S(=O)(Nc1ncc(C(Oc2ccc3cc(Br)ccc3c2)c2ccc(Cl)cc2)s1)c1cccc2nsnc12` (centres undefined): the inhibition in data set [1] came to 50%.

`O=S(=O)(Nc1ncc(C(Oc2ccc3cc(Br)ccc3c2)c2ccc(Cl)cc2)s1)c1cccs1` (centres undefined) displayed an inhibition in data set [1] of 44%.

`Cc1ccc(COC(c2ccccc2)c2cnc(NC(=O)c3cccs3)s2)cc1` (centres undefined) showed an inhibition in data set [1] of 64%. Still for that read-out and setting: under `COCCCNc1ncc(C(Oc2ccc3cc(Br)ccc3c2)c2ccc(Cl)cc2)s1` (centres undefined) stands 38%. `O=C(CCCCC(=O)Nc1ncc(Cc2ccc(F)cc2)s1)Nc1ncc(Cc2ccc(F)cc2)s1`: the inhibition entry in data set [1] was “inactive”. In data set [2], this molecule showed a half-maximal cytotoxic concentration (CC50) greater than 50 µM. In data set [1], `COC(=O)CCCCNc1ncc(C(Oc2ccc3cc(Br)ccc3c2)c2ccc(Cl)cc2)s1` (centres undefined) showed an inhibition of 40%.
